Bioassay records deposited in PubChem BioAssay by Johns Hopkins Ion Channel Center.
Hits are enriched below; roughly 3.7% of the tested compounds scored in any of these assays.
hERG protect = shields human hERG channel from block by proarrhythmic agents | Q12809 | CHO-hERG, FluxOR thallium flux, dofetilide IC70 present | activation (rescue from dofetilide block), less the hit threshold, % at 10 µM | 310,000 tested, 0.51% active;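 active = activation above the mean of controls blocked by dofetilide plus 5 SD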;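 also: thallium influx through hERG after potassium depolarization seen as dye fluorescence rise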
Target sequence (Q12809 whole entry, looked up): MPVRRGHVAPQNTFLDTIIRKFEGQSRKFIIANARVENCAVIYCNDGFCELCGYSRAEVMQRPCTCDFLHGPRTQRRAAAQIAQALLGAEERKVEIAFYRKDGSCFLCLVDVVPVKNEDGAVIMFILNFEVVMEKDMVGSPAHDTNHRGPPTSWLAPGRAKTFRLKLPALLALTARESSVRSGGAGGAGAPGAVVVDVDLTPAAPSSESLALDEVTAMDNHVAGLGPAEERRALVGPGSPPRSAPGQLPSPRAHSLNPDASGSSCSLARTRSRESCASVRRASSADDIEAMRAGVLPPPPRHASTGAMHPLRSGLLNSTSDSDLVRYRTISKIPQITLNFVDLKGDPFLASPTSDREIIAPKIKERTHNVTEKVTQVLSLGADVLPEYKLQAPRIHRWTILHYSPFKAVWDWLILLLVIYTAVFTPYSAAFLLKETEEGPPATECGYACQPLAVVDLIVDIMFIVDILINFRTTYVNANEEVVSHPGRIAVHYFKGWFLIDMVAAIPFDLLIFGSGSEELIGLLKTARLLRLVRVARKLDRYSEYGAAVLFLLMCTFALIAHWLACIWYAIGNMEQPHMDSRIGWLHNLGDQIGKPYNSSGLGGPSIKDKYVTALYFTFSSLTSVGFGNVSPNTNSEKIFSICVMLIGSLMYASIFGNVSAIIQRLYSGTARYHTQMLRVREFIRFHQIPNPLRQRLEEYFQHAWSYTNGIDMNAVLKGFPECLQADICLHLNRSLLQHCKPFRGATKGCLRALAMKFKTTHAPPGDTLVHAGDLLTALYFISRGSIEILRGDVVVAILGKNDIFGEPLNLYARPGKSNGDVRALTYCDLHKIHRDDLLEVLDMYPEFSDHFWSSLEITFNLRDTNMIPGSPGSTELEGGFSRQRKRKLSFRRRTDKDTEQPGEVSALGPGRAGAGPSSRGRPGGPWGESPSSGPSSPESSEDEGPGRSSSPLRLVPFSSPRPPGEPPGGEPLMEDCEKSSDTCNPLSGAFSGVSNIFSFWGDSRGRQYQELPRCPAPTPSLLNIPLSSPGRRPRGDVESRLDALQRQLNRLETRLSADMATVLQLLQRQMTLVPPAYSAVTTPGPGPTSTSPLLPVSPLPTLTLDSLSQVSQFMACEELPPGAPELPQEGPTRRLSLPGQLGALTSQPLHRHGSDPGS
KCNQ1 act = human KCNQ1 channel potentiation or activation | 310,000 tested, 0.35% active | B-score at 10 µM | P51787 | CHO-K1 KCNQ1, thallium flux FluxOR fluorescence; active compounds read high;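 active = fluorescence ratio B-score, a plate-corrected score, at least three library SD, with initial intensity B-score within 5 SD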
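System: CHO-K1 cells stably expressing KCNQ1 / Medium: assay buffer for compound exposure, DMSO matched across wells / Reagent: thallium- and potassium-containing depolarizing buffer / Compound: one concentration, matched DMSO / Incubation: 20 min compound pretreatment at room temperature / Measured by: kinetic FluxOR fluorescence, 10 s baseline plus 110 s post-stimulus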
KCNK3 inh = human KCNK3 channel inhibition, primary screen | O14649 | AID 602410 | B-score at 10 µM | CHO-KCNK3 thallium flux, FluxOR fluorescence; active compounds read low | 340,000 tested, 0.84% active;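 active = B-score under library mean minus 4 SD, starting fluorescence ratio at most library mean plus 5 SD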;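 also: more negative B-score means stronger inhibition of thallium flux through KCNK3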
KCNK9 block = inhibitors of human KCNK9 two-pore domain potassium channel. Q9NPC2. HEK293 KCNK9, FluxOR thallium flux fluorescence; active compounds read low. B-score at 10 µM. 310,000 tested, 1.2% active;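 active = ratio B-score over 3 SD below the library mean, with starting fluorescence within 5 SD of its mean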;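 also: negative B-score means less thallium flux so channel inhibition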
Kir21 inh = blocks the mouse Kir2.1 inward-rectifier potassium channel; AID 1672; P35561; HEK293-Kir2.1, FluxOR thallium flux fluorescence; active compounds read low; B-score at 10 µM; 310,000 tested, 0.85% active;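 active = fluorescence ratio B-score at or below minus 3 SD of library scores, with starting-brightness B-score within 2 SD, cut at about -4.2 in these data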;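 also: channel flux triggered by added potassium and thallium sulfate stimulus; B-score of peak minus minimum fluorescence over baseline after thallium stimulus; more negative B-score means stronger Kir2.1 block with less thallium influx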
KCNQ1 inh = inhibitors of human KCNQ1 potassium channel | P51787 | CHO-K1 KCNQ1, FluxOR thallium flux fluorescence; active compounds read high | B-score at 10 µM | 310,000 tested, 1.3% active;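 active = compounds whose thallium flux B-score, printed positive for inhibition, exceeds three library SD while starting fluorescence stays within three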;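 also: channel opened by potassium depolarization with thallium stimulus after 20 min compound exposure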
Starred values were filed as active, the others as inactive; i = inactive; . = not tested or not shown.

SMILES | hERG protect | KCNQ1 act | KCNK3 inh | KCNK9 block | Kir21 inh | KCNQ1 inh
CCCCc1ccc(NC(=O)C(=O)NCCN2CCN(C(=O)c3ccc([N+](=O)[O-])cc3)CC2)cc1 | -15 | i | i | i | -0.02 | i
Cn1c(N)c(C(=O)COC(=O)c2ccccc2C(=O)c2ccc(Cl)cc2)c(=O)n(C)c1=O | . | . | i | . | . | .
O=c1c2cc(Cl)ccc2nc(-c2ccccc2)n1O | 11* | 8* | i | i | -0.02 | i
O=C(NC(=S)Nc1ccccc1N1CCOCC1)c1ccc(-c2ccccc2F)o1 | -5 | 13* | i | i | -1.3 | i
CCCN1CCc2c(sc(NC(=S)NC(=O)c3ccccc3)c2C#N)C1 | -2 | i | i | i | 0.02 | i
COC(=O)N1C(=O)[C@@](Cc2ccccc2)(c2ccccc2)N1C(=O)OC | 5.4* | i | i | i | 0.67 | i
Cc1ccc(S(=O)(=O)Nc2ccccc2-c2ccccc2NS(=O)(=O)c2ccc(C)cc2)cc1 | -10 | i | i | i | 0.06 | 7*
CC(C)c1ccc2c(c1)C(N1CCNCC1)Cc1ccc(F)cc1S2 (stereo unspecified) | -30 | i | i | i | -5.2* | i
O=C(NCC1CCCO1)c1cccc(S(=O)(=O)N2CCCCC2)c1 (stereo unspecified) | . | . | i | . | . | .
COc1ccc(CCNC(=O)C2CCCN(c3ncnc4c3nc3n4CCCCC3)C2)c(OC)c1 (stereo unspecified) | -12 | i | i | i | 0.93 | i
CCc1ccc(OCC(=O)NC(=S)Nc2ccc(C(C)=O)cc2)c(Br)c1 | 4.9* | i | i | i | 2 | i
COc1cccc(CNC(=O)c2ccccc2-c2ccccc2)c1 | -7 | i | i | i | -0.71 | i
COc1cccc(NC(=S)NCCN2CCOCC2)c1 | -12 | 12* | i | i | -1.4 | i
COC(=O)C1=C(C)N(Cc2ccccc2)C(=NCC(C)C)N[C@H]1c1ccccc1 | -18 | i | . | i | -8.2* | i
COc1cc(/C=C2\C(=N)N3N=C(S(=O)(=O)CC(C)C)SC3=NC2=O)ccc1OC(=O)c1ccco1 | -15 | i | . | i | -6* | i
O=C1NC(=S)S/C1=C\c1ccc2ccccc2c1 | 36* | 49* | i | i | 0.8 | i
COCCC(=O)N1CCCC(C(=O)c2ccccc2SC)C1 (stereo unspecified) | 4 | i | i | i | 1.8 | i
C1CNCCNCCCNCCNC1 | -3 | i | . | i | 1.2 | i
Cc1cc(C)n(-c2nnc(C)n2/N=C/c2ccccc2OCc2ccccc2Cl)n1 | -20 | i | i | -7.1* | -0.59 | i
S=C(NCCNCc1ccccc1)NC1CCCCC1 | -15 | i | . | -7.1* | 2.1 | i
CSc1ccccc1C(=O)Nc1cc(C)cc(C)c1 | -10 | i | i | i | -1 | i
COc1cc(NC(=O)c2ccccc2OCc2ccccc2)cc(OC)c1OC | 11* | i | i | i | -0.1 | i
Cc1ccc2nc(-c3ccccc3)c(CN3CCSCC3)n2c1 | -10 | i | i | i | 0.53 | i
O=C(CSc1nnc(-c2ccncc2)n1Cc1ccco1)Nc1ccccc1F | -6 | i | i | -6.9* | -1.6 | i
CC(=O)n1cc(N(C(=O)CCl)c2ccc([N+](=O)[O-])cc2)c2ccccc21 | -13 | i | i | i | -3 | 7*
SMILES | hERG protect | KCNQ1 act | KCNK3 inh | KCNK9 block | Kir21 inh | KCNQ1 inh
COC(=O)[C@]1(C)CCC[C@@]2(C)C3CC[C@@]4(C)C[C@]3(CCC21)CC4=NO (stereo partly specified) | . | . | i | . | . | .
COc1ccc(C)cc1NC(=O)C1CCCN(S(=O)(=O)c2cccc3cccnc23)C1 (stereo unspecified) | -17 | i | i | i | 2.9 | i
O=C(NC1CCCC1)c1ccc(Br)o1 | 4.6* | i | i | i | -0.51 | i
Cc1nn(CC(=O)Nc2sc3c(c2C#N)CCC(C(C)(C)C)C3)c(C)c1[N+](=O)[O-] (stereo unspecified) | -12 | i | i | i | 1.2 | 8*
C[C@@H]1O[C@@H](O[C@@H]2C(=O)c3c(O)cc(O)cc3O[C@H]2c2ccc(O)c(O)c2)[C@H](O)[C@H](O)[C@H]1O | . | . | i | . | . | .
COc1cccc(CN(C)CC(=O)Nc2ccccc2N2CCOCC2)c1OC | 5.1* | i | i | i | -2.5 | i
CCc1ccc(-c2cc(C)no2)cc1S(=O)(=O)N1CCN(c2cccc(C)c2C)CC1 | -10 | i | i | i | 0 | i
CCCN(CCC)C1=CC(=[N+]2CCCC2)CC(C)(C)C1 | -12 | i | i | i | -4 | 6*
CCCC(=O)C1=C(O)C(C(=O)OC)C(C)(C)CC1=NCc1ccccc1 (stereo unspecified) | -3 | i | i | i | -0.29 | i
Cc1ccc(-c2cc(C(=O)N/N=C/c3c(C)nn(-c4ccccc4)c3C)[nH]n2)cc1 | -7 | i | i | i | 0.82 | 13*
Cc1ccc(-c2nc(NCc3ccco3)c3ccccc3n2)cc1 | -18 | i | i | -6.6* | 0.27 | i
CN1/C(=C\C(=O)COc2ccc3c(c2)OCO3)C(C)(C)c2ccccc21 | -16 | i | i | -8* | -0.19 | i
O=C(Nc1cccc(C(=O)N2CCCC2)c1)C1CCCCC1 | . | . | i | . | . | .
Cc1ccc(S(=O)(=O)N2CCCC(CCC(=O)NCc3ccccc3F)C2)s1 (stereo unspecified) | -3 | i | i | -8* | -1.4 | i
CCOC(=O)/C(=C\C=C\c1ccccc1)NC(=O)c1ccccc1 | -8 | i | i | i | -0.71 | i
CC(=O)Nc1cccc(OCC(=O)NC(C)c2ccc3ccccc3c2)c1 (stereo unspecified) | -7 | i | i | i | -6.2* | i
CSc1ccccc1NC(=S)N/N=C/c1cccn1Cc1cccc(C)c1 | -18 | i | i | -6.6* | 2.6 | i
CC(=O)Nc1ccc(CCCCc2ccc(NC(C)=O)cc2)cc1 | . | . | i | . | . | .
COc1ccc(N(C)S(=O)(=O)c2cccc(C(=O)OCC(=O)c3c(N)n(C)c(=O)n(C)c3=O)c2)cc1 | . | . | i | . | . | .
COc1ccc(CCNC(=O)c2ccc(NC(=O)CC3SC(N4CCCC4)=NC3=O)cc2)cc1OC (stereo unspecified) | . | . | i | . | . | .
Fc1ccc(C(c2ccc(F)cc2)N2CCN(C/C=C/c3ccccc3)CC2)cc1 | -16 | i | i | i | -1.6 | 8*
CCCN=C1N/C(=C\c2ccco2)C(=O)N1c1ccccc1 | -4 | i | i | i | -0.34 | i
Cc1cc(Nc2ncc(Cl)cc2Cl)n(-c2ccccc2C)n1 | -4 | i | i | i | -4.8* | i
